pEC50, pIC50: −log10 of the molar value.
Experiments:
[1] = tested on: Human immunodeficiency virus 1; assay: Ratio of EC50 for HIV1 3B in presence of human serum proteins to EC50 for HIV1 3B in presence of fetal bovine serum; assay type: functional
In short: (§1)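 Same MT-2/HIV-1 IIIB 5-day CellTiter-Glo chemiluminescence assay in 10% FBS, with physiological HSA (35 mg/ml) and α1-AGP (1.5 mg/ml) added. Shift fold is EC50 with these serum proteins divided by EC50 in 10% FBS alone.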

[2] = tested on: Human immunodeficiency virus 1; assay: Antiviral activity against HIV1 3B infected in human MT2 cells after 5 days by chemiluminescence in presence of fetal bovine serum; assay type: functional, organism-based; conditions: Human immunodeficiency virus 1, 3B, MT2, 120 h
In short: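 HIV-1 IIIB infected MT-2 cells at m.o.i. 0.01 for 3 h, then ~1.5 × 10⁴ cells per well were added to 9 fivefold serial drug dilutions in triplicate in medium with 10% FBS. Plates ran 5 days at 37 °C. CellTiter-Glo was added with 10 min room-temperature lysis, and chemiluminescence was read. Values are means of at least two experiments.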

[3] = tested on: Human immunodeficiency virus 1; assay: Antiviral activity against HIV1 3B infected in human MT2 cells after 5 days by chemiluminescence in presence of human serum albumin; assay type: functional, organism-based; conditions: Human immunodeficiency virus 1, 3B, MT2, 120 h; in short: as §1
[4] = Inhibition of HIV integrase strand transfer activity; parameters: species or system Human immunodeficiency virus
In short: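 Strand transfer was run with biotinylated donor DNA bound to streptavidin-coated plates and DIG-tagged target DNA. Values are means of at least two experiments.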

[5] = Clearance in iv dosed dog; assay type: ADME, organism-based, Canis lupus familiaris; conditions: in vivo
In short: (§2)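 Rats and dogs received compound as free parent in solution (EtOH, PG, PEG400 and citric acid), at pH 3.3 for iv and pH 2.2 for oral dosing. Half-life and total body clearance come from the iv groups. Oral F (%) is from po versus iv AUC. Values are means of three animals per study.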

[6] = Clearance in iv dosed rat; assay type: ADME, organism-based; conditions: in vivo; in short: as §2
[7] = Oral bioavailability in dog; assay type: ADME, organism-based, Canis lupus familiaris; conditions: in vivo; in short: as §2
[8] = Half life in iv dosed rat; assay type: ADME, organism-based; conditions: in vivo; in short: as §2
[9] = Half life in iv dosed dog; assay type: ADME, organism-based, Canis lupus familiaris; conditions: in vivo; in short: as §2
[10] = Oral bioavailability in rat; assay type: ADME, organism-based; conditions: in vivo; in short: as §2

CN(c1c2c(c(O)c3ncccc13)C(=O)N(Cc1ccc(F)c(Cl)c1F)C2)S(C)(=O)=O
Ratio EC50 [1]: 3.6 | pEC50 [2]: 8.30 | pEC50 [3]: 7.74 | pIC50 [4]: 6.87

CNC(=O)c1cc(F)ccc1CN1Cc2c(c(O)c3ncccc3c2N(C)S(C)(=O)=O)C1=O
Ratio EC50 [1]: 2.8 | pEC50 [2]: 7.49 | pEC50 [3]: 7.05 | pIC50 [4]: 7.13

Cc1nnc(C(=O)NC(C)(C)c2nc(C(=O)NCc3ccc(F)cc3)c(O)c(=O)n2C)o1 [RALTEGRAVIR]
pEC50 [2]: 8.40 | pEC50 [3]: 7.70 | pIC50 [4]: 7.40

CN(c1c2c(c(O)c3ncccc13)C(=O)N(Cc1ccccc1)C2)S(C)(=O)=O
pEC50 [2]: 7.46 | pIC50 [4]: 6.92

CN(c1c2c(c(O)c3ncccc13)C(=O)N(Cc1cc(Cl)c(F)cc1F)C2)S(C)(=O)=O
clearance [5]: 0.333 mL/min/kg | clearance [6]: 4.83 mL/min/kg | Ratio EC50 [1]: 2.8 | pEC50 [2]: 8.22 | bioavailability [7]: 79% | half-life [8]: 1.38 h | half-life [9]: 16 h | bioavailability [10]: 9% | pEC50 [3]: 7.77 | pIC50 [4]: 7.41

CN(c1c2c(c(O)c3ncccc13)C(=O)N(Cc1ccc(F)cc1)C2)S(C)(=O)=O
clearance [5]: 6.67 mL/min/kg | clearance [6]: 4.67 mL/min/kg | Ratio EC50 [1]: 6.7 | pEC50 [2]: 8.77 | bioavailability [7]: 45% | half-life [8]: 1.1 h | half-life [9]: 7 h | bioavailability [10]: 15% | pEC50 [3]: 7.94 | pIC50 [4]: 7.55

CN(c1c2c(c(O)c3ncccc13)C(=O)N(Cc1cccc(Cl)c1F)C2)S(C)(=O)=O
Ratio EC50 [1]: 3 | pEC50 [2]: 8.22 | pEC50 [3]: 7.74 | pIC50 [4]: 7.21

CN(c1c2c(c(O)c3ncccc13)C(=O)N(Cc1ccc(F)c(Cl)c1)C2)S(C)(=O)=O
clearance [5]: 2.5 mL/min/kg | clearance [6]: 3.83 mL/min/kg | Ratio EC50 [1]: 3.4 | pEC50 [2]: 8.46 | bioavailability [7]: 41% | half-life [8]: 1.36 h | half-life [9]: 7.13 h | bioavailability [10]: 7% | pEC50 [3]: 7.92 | pIC50 [4]: 7.28

CC(=O)Nc1cc(F)ccc1CN1Cc2c(c(O)c3ncccc3c2N(C)S(C)(=O)=O)C1=O
pEC50 [2]: 7.28 | pIC50 [4]: 8.30
